Data taken from ChEMBL document CHEMBL1138117, “Hybrid antibacterials. DNA polymerase-topoisomerase inhibitors” (J Med Chem, 2006).
≈ marks a conversion by molar mass, not a printed value.

Legend:
Bacillus subtilis = assay: Antibacterial activity against Bacillus subtilis BD54; format: functional
Staphylococcus aureus [1] = assay: Antibacterial activity against methicillin resistant Staphylococcus aureus MRSA 1094; format: functional
Enterococcus faecalis = assay: Antibacterial activity against Enterococcus faecalis 29212; format: functional
Enterococcus faecium [2] = assay: Antibacterial activity against Enterococcus faecium 19434; format: functional
Enterococcus faecium [3] = assay: Antibacterial activity against Vancomycin resistant Enterococcus faecium VRE 700802; format: functional
Escherichia coli = assay: Antibacterial activity against Escherichia coli J53; format: functional
Mus musculus = assay: Effect on survival of mice after ip infection with Staphylococcus aureus Smith; format: functional
Outline: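 Male Swiss-Webster mice (20–24 g) were given 10⁸ CFU of log-phase S. aureus Smith ip, grown in LB at 37 °C and washed in cold broth. A single iv tail-vein dose was given in DCP vehicle (10% DMA, 10% Cremophor EL in PBS, pH 9.5; 5 mL/kg) 15 min post-infection. Survival was scored at 72 h and ED50 derived.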

[4] = target: DNA polymerase III PolC-type (Bacillus subtilis (strain 168), UniProt P13267); assay: Binding affinity to Bacillus subtilis DNA polymerase3C; conditions: read-out: Ki
Outline: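 Homogeneous recombinant B. subtilis pol IIIC was assayed in 96-well format on activated calf thymus DNA. Apparent Ki values were determined in a truncated assay lacking the competitor dGTP.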

Staphylococcus aureus [5] = assay: Antibacterial activity against Staphylococcus aureus 25293; format: functional
Staphylococcus aureus [6] = assay: Antibacterial activity against Staphylococcus aureus smith; format: functional

DNA polymerase III PolC-type, sequence (P13267 whole entry, the tested form may be a part): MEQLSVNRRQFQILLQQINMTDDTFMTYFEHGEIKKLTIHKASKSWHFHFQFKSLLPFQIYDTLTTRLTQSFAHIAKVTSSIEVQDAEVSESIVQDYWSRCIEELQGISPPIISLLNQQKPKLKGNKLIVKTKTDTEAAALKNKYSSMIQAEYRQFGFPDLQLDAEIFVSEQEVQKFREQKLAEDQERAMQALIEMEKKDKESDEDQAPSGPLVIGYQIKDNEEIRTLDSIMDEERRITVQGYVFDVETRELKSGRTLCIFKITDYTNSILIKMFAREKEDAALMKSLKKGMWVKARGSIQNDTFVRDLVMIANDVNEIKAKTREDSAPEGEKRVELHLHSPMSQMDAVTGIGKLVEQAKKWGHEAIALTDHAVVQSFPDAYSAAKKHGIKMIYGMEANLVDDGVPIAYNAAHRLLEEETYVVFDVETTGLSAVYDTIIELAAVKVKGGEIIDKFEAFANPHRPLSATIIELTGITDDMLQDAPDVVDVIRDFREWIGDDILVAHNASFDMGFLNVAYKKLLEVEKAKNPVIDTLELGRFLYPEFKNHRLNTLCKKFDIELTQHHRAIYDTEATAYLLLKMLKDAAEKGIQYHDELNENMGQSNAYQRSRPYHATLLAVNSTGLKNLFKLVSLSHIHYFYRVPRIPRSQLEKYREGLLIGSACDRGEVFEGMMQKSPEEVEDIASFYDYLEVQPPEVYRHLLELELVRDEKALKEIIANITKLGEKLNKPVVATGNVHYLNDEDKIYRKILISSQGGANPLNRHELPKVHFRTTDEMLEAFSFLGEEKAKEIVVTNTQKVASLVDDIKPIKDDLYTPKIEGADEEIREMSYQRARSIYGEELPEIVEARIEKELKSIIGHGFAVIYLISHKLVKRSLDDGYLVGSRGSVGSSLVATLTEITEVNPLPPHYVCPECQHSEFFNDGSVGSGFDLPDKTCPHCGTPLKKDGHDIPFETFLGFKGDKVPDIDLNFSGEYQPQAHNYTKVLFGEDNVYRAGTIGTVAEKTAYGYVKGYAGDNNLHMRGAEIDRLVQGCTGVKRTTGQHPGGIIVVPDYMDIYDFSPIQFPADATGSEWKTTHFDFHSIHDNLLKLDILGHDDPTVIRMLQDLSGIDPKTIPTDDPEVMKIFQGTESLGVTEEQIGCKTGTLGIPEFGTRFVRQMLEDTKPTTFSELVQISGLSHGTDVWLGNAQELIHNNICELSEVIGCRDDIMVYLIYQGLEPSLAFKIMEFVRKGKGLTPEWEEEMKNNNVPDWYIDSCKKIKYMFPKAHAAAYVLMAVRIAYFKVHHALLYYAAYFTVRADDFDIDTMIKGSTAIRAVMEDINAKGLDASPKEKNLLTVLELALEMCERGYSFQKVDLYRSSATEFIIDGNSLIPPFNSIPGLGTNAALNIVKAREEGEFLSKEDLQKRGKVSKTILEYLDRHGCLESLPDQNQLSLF

## CCc1cc(Nc2cc(=O)n(CCCCN3CCN(c4c(F)cc5c(=O)c(C(=O)O)cn(C6CC6)c5c4F)CC3CO)c(=O)[nH]2)ccc1C (stereo not given)
Bacillus subtilis
  MIC: 0.625 µg/mL (≈ 0.921 µM)
Staphylococcus aureus [1]
  MIC: 5 µg/mL (≈ 7.37 µM)
Enterococcus faecalis
  MIC: 2.5 µg/mL (≈ 3.68 µM)
Enterococcus faecium [2]
  MIC: 2.5 µg/mL (≈ 3.68 µM)
Enterococcus faecium [3]
  MIC: 2.5 µg/mL (≈ 3.68 µM)
Escherichia coli
  MIC: > 40 µg/mL
Mus musculus
  ED50: 35 mg/kg

## CCc1cc(Nc2cc(=O)n(CCCCN3CCN(c4cc5c(cc4F)c(=O)c(C(=O)O)cn5-c4ccc(F)cc4F)CC3)c(=O)[nH]2)ccc1C
Bacillus subtilis
  MIC: 0.313 µg/mL (≈ 0.445 µM)
Enterococcus faecalis
  MIC: 1.25 µg/mL (≈ 1.78 µM)
Enterococcus faecium [2]
  MIC: 1.25 µg/mL (≈ 1.78 µM)
Enterococcus faecium [3]
  MIC: 1.25 µg/mL (≈ 1.78 µM)
Escherichia coli
  MIC: > 40 µg/mL
Mus musculus
  ED50: 27 mg/kg

## CCc1cc(Nc2cc(=O)n(CCCCN3CCN(c4cc5c(cc4F)c(=O)c(C(=O)O)cn5-c4ccc(F)cc4)CC3)c(=O)[nH]2)ccc1C
[4]
  Ki: 17 nM
Bacillus subtilis
  MIC: 0.156 µg/mL (≈ 0.228 µM)
Staphylococcus aureus [5]
  MIC: 1.25 µg/mL (≈ 1.83 µM)
Staphylococcus aureus [6]
  MIC: 0.625 µg/mL (≈ 0.913 µM)
Staphylococcus aureus [1]
  MIC: 2.5 µg/mL (≈ 3.65 µM)
Enterococcus faecalis
  MIC: 0.625 µg/mL (≈ 0.913 µM)
Enterococcus faecium [2]
  MIC: 1.25 µg/mL (≈ 1.83 µM)
Enterococcus faecium [3]
  MIC: 1.25 µg/mL (≈ 1.83 µM)
Escherichia coli
  MIC: > 40 µg/mL

## CCc1cc(Nc2cc(=O)n(CCCCN3CCN(c4cc5c(cc4F)c(=O)c(C(=O)O)cn5C4CC4)C[C@H]3C)c(=O)[nH]2)ccc1C
Bacillus subtilis
  MIC: 0.313 µg/mL (≈ 0.485 µM)
Staphylococcus aureus [1]
  MIC: 2.5 µg/mL (≈ 3.88 µM)
Enterococcus faecalis
  MIC: 0.625 µg/mL (≈ 0.969 µM)
Enterococcus faecium [2]
  MIC: 0.625 µg/mL (≈ 0.969 µM)
Enterococcus faecium [3]
  MIC: 0.625 µg/mL (≈ 0.969 µM)
Mus musculus
  ED50: 20 mg/kg

## CCc1cc(Nc2cc(=O)n(CCCCCN3CC4CCCN(c5cc6c(cc5F)c(=O)c(C(=O)O)cn6C5CC5)C4C3)c(=O)[nH]2)ccc1C (stereo not given)
[4]
  Ki: 41 nM
Bacillus subtilis
  MIC: 1.25 µg/mL (≈ 1.83 µM)
Staphylococcus aureus [5]
  MIC: 2.5 µg/mL (≈ 3.65 µM)
Staphylococcus aureus [6]
  MIC: 1.25 µg/mL (≈ 1.83 µM)
Staphylococcus aureus [1]
  MIC: > 80 µg/mL
Enterococcus faecalis
  MIC: > 80 µg/mL
Enterococcus faecium [2]
  MIC: > 80 µg/mL
Escherichia coli
  MIC: > 80 µg/mL

## Cc1ccc(Nc2cc(=O)n(CCCCN3CCN(c4cc5c(cc4F)c(=O)c(C(=O)O)cn5C4CC4)CC3)c(=O)[nH]2)cc1C
Bacillus subtilis
  MIC: 0.313 µg/mL (≈ 0.508 µM)
Staphylococcus aureus [5]
  MIC: 1.25 µg/mL (≈ 2.03 µM)
Staphylococcus aureus [6]
  MIC: 0.625 µg/mL (≈ 1.01 µM)
Staphylococcus aureus [1]
  MIC: 5 µg/mL (≈ 8.11 µM)
Enterococcus faecalis
  MIC: 2.5 µg/mL (≈ 4.05 µM)
Enterococcus faecium [2]
  MIC: 2.5 µg/mL (≈ 4.05 µM)
Enterococcus faecium [3]
  MIC: 1.25 µg/mL (≈ 2.03 µM)
Escherichia coli
  MIC: > 40 µg/mL

## CCc1cc(Nc2cc(=O)n(CCCCCN3CC4OCCN(c5cc6c(cc5F)c(=O)c(C(=O)O)cn6C5CC5)C4C3)c(=O)[nH]2)ccc1C (stereo not given)
[4]
  Ki: 33 nM
Bacillus subtilis
  MIC: 0.625 µg/mL (≈ 0.91 µM)
Staphylococcus aureus [5]
  MIC: 1.25 µg/mL (≈ 1.82 µM)
Staphylococcus aureus [6]
  MIC: 0.625 µg/mL (≈ 0.91 µM)
Staphylococcus aureus [1]
  MIC: 5 µg/mL (≈ 7.28 µM)
Enterococcus faecalis
  MIC: 5 µg/mL (≈ 7.28 µM)
Enterococcus faecium [2]
  MIC: > 80 µg/mL
Enterococcus faecium [3]
  MIC: 10 µg/mL (≈ 14.6 µM)
Escherichia coli
  MIC: 40 µg/mL (≈ 58.2 µM)

## CCc1cc(Nc2cc(=O)n(CCCCN3CCN(c4cc5c(cc4F)c(=O)c(C(=O)O)cn5C4CC4)CC3C)c(=O)[nH]2)ccc1C (stereo not given)
[4]
  Ki: 26 nM
Bacillus subtilis
  MIC: 0.313 µg/mL (≈ 0.485 µM)
Staphylococcus aureus [1]
  MIC: 1.25 µg/mL (≈ 1.94 µM)
Enterococcus faecalis
  MIC: 1.25 µg/mL (≈ 1.94 µM)
Enterococcus faecium [2]
  MIC: 1.25 µg/mL (≈ 1.94 µM)
Enterococcus faecium [3]
  MIC: 0.626 µg/mL (≈ 0.971 µM)
Escherichia coli
  MIC: 40 µg/mL (≈ 62 µM)
Mus musculus
  ED50: 20 mg/kg

## CCc1cc(Nc2cc(=O)n(CCCCN3CCN(c4c(F)cc5c(=O)c(C(=O)O)cn(CC)c5c4F)CC3)c(=O)[nH]2)ccc1C
Bacillus subtilis
  MIC: 0.313 µg/mL (≈ 0.492 µM)
Enterococcus faecalis
  MIC: 1.25 µg/mL (≈ 1.96 µM)
Enterococcus faecium [2]
  MIC: 1.25 µg/mL (≈ 1.96 µM)
Enterococcus faecium [3]
  MIC: 0.625 µg/mL (≈ 0.982 µM)
Escherichia coli
  MIC: > 40 µg/mL

## CCc1cc(Nc2cc(=O)n(CCCCN3CCN(c4cc5c(cc4F)c(=O)c(C(=O)O)cn5C4CC4)C[C@@H]3C)c(=O)[nH]2)ccc1C
Staphylococcus aureus [5]
  MIC: 1.25 µg/mL (≈ 1.94 µM)
Staphylococcus aureus [1]
  MIC: 1.25 µg/mL (≈ 1.94 µM)
Enterococcus faecalis
  MIC: 0.625 µg/mL (≈ 0.969 µM)
Enterococcus faecium [2]
  MIC: 1.25 µg/mL (≈ 1.94 µM)
Enterococcus faecium [3]
  MIC: 0.625 µg/mL (≈ 0.969 µM)
Escherichia coli
  MIC: 40 µg/mL (≈ 62 µM)
Mus musculus
  ED50: 30 mg/kg

## CCc1cc(Nc2cc(=O)n(CCCCO)c(=O)[nH]2)ccc1C
[4]
  Ki: 66 nM
Bacillus subtilis
  MIC: 1.25 µg/mL (≈ 3.94 µM)
Staphylococcus aureus [5]
  MIC: 5 µg/mL (≈ 15.8 µM)
Staphylococcus aureus [6]
  MIC: 5 µg/mL (≈ 15.8 µM)
Staphylococcus aureus [1]
  MIC: 5 µg/mL (≈ 15.8 µM)
Enterococcus faecalis
  MIC: 5 µg/mL (≈ 15.8 µM)
Enterococcus faecium [2]
  MIC: 5 µg/mL (≈ 15.8 µM)
Enterococcus faecium [3]
  MIC: 5 µg/mL (≈ 15.8 µM)
Escherichia coli
  MIC: > 40 µg/mL

## O=C(O)c1cn(C2CC2)c2cc(N3CCN(CCCCn4c(=O)cc(Nc5ccccc5)[nH]c4=O)CC3)c(F)cc2c1=O
[4]
  Ki: 29000 nM
Bacillus subtilis
  MIC: 2.5 µg/mL (≈ 4.25 µM)
Staphylococcus aureus [5]
  MIC: 2.5 µg/mL (≈ 4.25 µM)
Staphylococcus aureus [6]
  MIC: 2.5 µg/mL (≈ 4.25 µM)
Staphylococcus aureus [1]
  MIC: > 40 µg/mL
Enterococcus faecalis
  MIC: 10 µg/mL (≈ 17 µM)
Enterococcus faecium [2]
  MIC: > 40 µg/mL
Enterococcus faecium [3]
  MIC: 40 µg/mL (≈ 68 µM)
Escherichia coli
  MIC: > 40 µg/mL

## CCc1cc(Nc2cc(=O)n(CCCCN3CCN(c4c(F)cc5c(=O)c(C(=O)O)cn(C6CC6)c5c4Cl)CC3)c(=O)[nH]2)ccc1C
[4]
  Ki: 10 nM
Bacillus subtilis
  MIC: 0.078 µg/mL (≈ 0.117 µM)
Staphylococcus aureus [5]
  MIC: 0.313 µg/mL (≈ 0.471 µM)
Staphylococcus aureus [6]
  MIC: 0.156 µg/mL (≈ 0.235 µM)
Staphylococcus aureus [1]
  MIC: 1.25 µg/mL (≈ 1.88 µM)
Enterococcus faecalis
  MIC: 0.625 µg/mL (≈ 0.94 µM)
Enterococcus faecium [2]
  MIC: 1.25 µg/mL (≈ 1.88 µM)
Enterococcus faecium [3]
  MIC: 0.625 µg/mL (≈ 0.94 µM)
Escherichia coli
  MIC: 20 µg/mL (≈ 30.1 µM)
